Source: PubChem (several laboratories)
A selection: hits, their analogues and other compounds. The true share with any hit is near 4.2%.
CHOP UPR activ: apoptotic UPR (CHOP) activation | CHO-CHOP luciferase reporter, luminescence; percent of tunicamycin response over DMSO baseline | activation, % at 10 µM | hit rate 0.34% among 330,000 | AID 449763;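 active means at 10 µM dose, activation of 40% or more, normalized to positive control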
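measured by = luciferase luminescence | assay system = CHO-CHOP cells, stable luciferase reporter of PERK-eIF2a-CHOP signalling | amount = 500 reporter cells seeded per well | timing = 6 h compound exposure at 37 °C after overnight seeding | controls = positive tunicamycin 10 µg/mL, negative DMSO alone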
XBP1 UPR activ: adaptive UPR (XBP1) activation | CHO-XBP1 luciferase reporter, IRE1-XBP1 UPR activation, luminescence; percent of tunicamycin response, DMSO as zero | AID 463104 | activation, % at 20 µM | hit rate 0.33% among 330,000;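 active means versus positive control, 20 µM dose yields 30% or more activation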
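Test system: CHO-XBP1 luciferase reporter cells | Buffer or medium: Serum-containing F12 medium, 10% FBS | Schedule: 6 h compound exposure at 37 °C, 5% CO2 | Detection: Steady-Glo luciferase glow luminescence, 10 min after reagent addition | Read-out basis: Activation, % of tunicamycin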
ANO1 block: inhibitors of mouse TMEM16A calcium-activated chloride channel; Q8BHY3; HEK293 TMEM16A/YFP iodide influx fluorescence, ionomycin; normalized B-score (activity score, 25-100; higher = stronger inhibition) at 10 µM; hit rate 1.2% among 310,000;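 active means ratio plate-corrected score three or more library SD toward inhibition, starting fluorescence score within five deviations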;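 further: score derived from kinetic fluorescence span divided by baseline fluorescence per well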
Lipid droplet: modulators of hepatic lipid droplet formation; AML12 mouse hepatocytes, oleate lipid droplets, BODIPY imaging; inhibition, % at 6.5 µM; hit rate 0.4% among 240,000;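 active means lipid droplet intensity inhibited by at least 50%, with more than 500 cells counted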
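Assay system: AML12 hepatocytes (mouse) / Also added: 100 µM oleic acid challenge / Times: overnight treatment with compound plus oleate / Detection: high-content imaging of BODIPY-stained droplets and DAPI nuclei / Evaluation: % inhibition of lipid droplet signal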
CHOP inh: inhibitors of CHOP induction in ER stress response. hit rate 3.8% among 220,000. inhibition, % at 10 µM. CHO-K1 CHOP-promoter luciferase, tunicamycin-induced, 15-18 h;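 active means compounds that reduced the stress-induced luciferase reporter signal by more than about 70% of percent inhibition, limit read from the data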
TMEM16A act: activates or potentiates the mouse TMEM16A chloride channel; Q8BHY3; hit rate 0.3% among 340,000; B-score at 10 µM; HEK293 TMEM16A/YFP-H148Q/I152L, iodide quench fluorescence; hits give low values;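 active means fluorescence-ratio B-score plate-corrected deviation score at least 3 library SD below zero, with starting fluorescence score within 5 deviations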;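 further: channel opened by trigger with iodide after compound preincubation; score built on the fluorescence ratio of max minus min over baseline; more negative score means more quench and so TMEM16A activation or potentiation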
TMEM16A reconf: reconfirmed blocker of mouse TMEM16A calcium-activated chloride channel; shares compounds with ANO1 block; HEK293 TMEM16A/YFP-H148Q, iodide quench fluorescence; ionomycin added to raise cell calcium; inhibition, % at 10 µM; hit rate 39% among 2,300; AID 652189;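 active means mean duplicate percent inhibition, scaled so buffer wells are 0 and the reference blocker 100, over three buffer SD above buffer mean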
HEK293 Ca mobil: alters calcium mobilization in TMEM16A HEK293 cells, counter-screen. shares compounds with ANO1 block. TMEM16A/YFP HEK293, Fluo4 calcium mobilization. calcium response (% of ionomycin), % at 10 µM. hit rate 2% among 2,300;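 active means duplicate-averaged calcium signal over 20% of the ionomycin maximum, relative to buffer baseline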;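 further: each well's signal is peak minus trough fluorescence divided by its pre-addition baseline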
YFP-HEK293 quench: acts in parental YFP-HEK293 cells lacking TMEM16A, counter-screen; shares compounds with ANO1 block; iodide YFP quench, ionomycin; YFP ratio F(max-min)/F0 at 10 µM; 2,300 tested, under 10 active; AID 652233;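 active means yellow fluorescent protein signal ratio exceeding the buffer control mean by over 5 SD of those controls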;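 further: ratio is mean of duplicate wells from kinetic YFP trace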
ClC-1 rat inh: rat ClC-1 inhibition, TMEM16A specificity screen; shares compounds with ANO1 block; CHO ClC-1-YFP, iodide influx fluorescence quench; iodide control reads 0, buffer control 100; ratio percent, % at 10 µM; 2,300 tested, under 10 active; AID 652236;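 active means duplicate-mean ratio percent above the mean of iodide-only control wells, which defines zero, plus 5 of their SD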;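 further: higher percent means stronger block of ClC-1 iodide influx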
Each line names hits and unclear results; the compound was inactive in the other large screens (follow-up assays come after a bar, where shown).

Cc1ccc([N+](=O)[O-])cc1N=Nc1c(C)[nH]n(C(N)=S)c1=O	none (no result: Lipid droplet, CHOP inh)
CN(CC(=O)Nc1cccc(S(=O)(=O)N2CCOCC2)c1)CC(=O)Nc1ccc(Cl)c(C(F)(F)F)c1	ANO1 block 25 (no result: Lipid droplet, CHOP inh) | TMEM16A reconf inactive | HEK293 Ca mobil inactive | YFP-HEK293 quench inactive | ClC-1 rat inh inactive
Cc1ccc(NC(=O)CSc2ncnc3ccccc23)cc1S(=O)(=O)N1CCCCCC1	ANO1 block 25, CHOP inh 70 | TMEM16A reconf 27% | HEK293 Ca mobil inactive | YFP-HEK293 quench inactive | ClC-1 rat inh inactive
COc1ccc(C(=O)Nc2ccc(C)c(S(=O)(=O)N3CCCCCC3)c2)cc1	ANO1 block 100 | TMEM16A reconf inactive | HEK293 Ca mobil inactive | YFP-HEK293 quench inactive | ClC-1 rat inh inactive
CCCCCCNC(=O)CCCCCNS(=O)(=O)c1ccc(OC)cc1	none
O=C(Nc1cccc(Br)c1)c1cc2ccccc2o1	ANO1 block 25 (no result: Lipid droplet) | TMEM16A reconf inactive | HEK293 Ca mobil inactive | YFP-HEK293 quench inactive | ClC-1 rat inh inactive
CCCCCCCCCc1nc2sc3c(c2c(=O)n1NC(=O)c1ccccc1[N+](=O)[O-])CC(C)(C)OC3	ANO1 block 25 | TMEM16A reconf inactive | HEK293 Ca mobil inactive | YFP-HEK293 quench inactive | ClC-1 rat inh inactive
Cc1ccc2nc(SCC(=O)N3CCC(Cc4ccccc4)CC3)nc(=O)n2c1	ANO1 block 100 (no result: Lipid droplet, CHOP inh) | TMEM16A reconf 16% | HEK293 Ca mobil inactive | YFP-HEK293 quench inactive | ClC-1 rat inh inactive
O=S(=O)(NCC(c1cccs1)N1CCc2ccccc2C1)c1ccccc1 (stereo not given)	none (no result: Lipid droplet, CHOP inh) | TMEM16A reconf 35% | HEK293 Ca mobil inactive | YFP-HEK293 quench inactive | ClC-1 rat inh inactive
CC(=O)Nc1cccc(NC(=O)CSc2n[nH]c(-c3ccccc3)n2)c1	none (no result: ANO1 block, Lipid droplet, CHOP inh)
Cc1ccc(NC(=O)Nc2ccon2)cc1Cl	none (no result: CHOP inh)
Oc1[nH]c2ccccc2c1N=Nc1ccccc1	none | TMEM16A reconf inactive | HEK293 Ca mobil inactive | YFP-HEK293 quench inactive | ClC-1 rat inh inactive
Cc1ccc(C(=O)NC(C)c2ccc(F)cc2)cc1 (stereo not given)	none
C/C(=N\NC(=O)COc1cccc(C)c1)c1ccc2ccccc2c1O	none (no result: CHOP inh)
Cc1cc(Cl)ccc1OCc1nc(-c2ccc(O)cc2)n[nH]1	ANO1 block 25 | TMEM16A reconf 26% | HEK293 Ca mobil inactive | YFP-HEK293 quench inactive | ClC-1 rat inh inactive
CCCn1c(=O)c(C(=O)N/N=C/c2ccccc2F)c(O)c2ccccc21	none
CN(C)c1ccc(/C=C/c2c([N+](=O)[O-])c(=O)n(C)c(=O)n2C)cc1	none (no result: ANO1 block, CHOP inh)
Cc1onc(-c2ccccc2)c1C(=O)N1CCN(Cc2ccccc2)CC1	none (no result: CHOP inh)
CCc1cccc(OCC(=O)Nc2ccc(C)c(S(=O)(=O)N3CCCCCC3)c2)c1	ANO1 block 100 (no result: Lipid droplet, CHOP inh) | TMEM16A reconf inactive | HEK293 Ca mobil inactive | YFP-HEK293 quench inactive | ClC-1 rat inh inactive
